Source: ChEMBL document CHEMBL1142657, “Imidazolidin-4-one derivatives of primaquine as novel transmission-blocking antimalarials” (J Med Chem, 2005)

Experiments:
[1] = Mean number of Plasmodium berghei ANKA […] production in Anopheles stephensi mosquito after treatment with the compound at a dosage 0 umol.1/kg; assay type: functional, Culicidae
How it was run: (§1)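 BalbC mice were infected ip with 10⁷ P. berghei ANKA-parasitized erythrocytes. After 4 days, gametocytes and exflagellation were confirmed on Giemsa smears, and mice were randomized into groups of six. Each received a single ip dose (10 or 50 µmol/kg; controls given PBS). 2 h later, anesthetized mice were placed on Anopheles stephensi cages. Read-outs: % mosquitoes with oocysts, and mean oocysts per infected mosquito (SE).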

[2] = Mean number of Plasmodium berghei ANKA […] production in Anopheles stephensi mosquito after treatment with the compound at a dosage 50 umol.1/kg; assay type: functional, Culicidae; how it was run: as §1
[3] = Percent hydrolysis to the corresponding amino acid product 3, in 80% human plasma at 37C after 3 days of treatment with the compound; assay type: ADME, cell-free; conditions: 72 h
How it was run: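 Aliquots were quenched in acetonitrile and centrifuged. Supernatant went to reversed-phase HPLC (pH 4.75 sodium acetate/acetonitrile gradient with triethylamine) for substrate and amino acid product. Reported as % hydrolysis after 3 days.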

Culicidae [4] = assay: Percentage of Plasmodium berghei ANKA infected Anopheles stephensi mosquitos after treatment with the compound at a dosage of 50 umol.1/kg; assay type: functional; how it was run: as §1
[5] = Mean number of Plasmodium berghei ANKA […] production in Anopheles stephensi mosquito after treatment with the compound at a dosage 10 umol.1/kg; assay type: functional, Culicidae; how it was run: as §1
Culicidae [6] = assay: Percentage of Plasmodium berghei ANKA infected Anopheles stephensi mosquitos after treatment with the compound at a dosage of 10 umol.1/kg; assay type: functional; how it was run: as §1
Culicidae [7] = assay: Percentage of Plasmodium berghei ANKA infected Anopheles stephensi mosquitos after treatment with the compound at a dosage of 0 umol.1/kg; assay type: functional; how it was run: as §1
[8] = Percent hydrolysis to the corresponding amino acid product 3, in pH 7.4 phosphate buffer at 37C after 3 days of treatment with the compound; assay type: ADME, Homo sapiens; conditions: read-out: Hydrolysis
How it was run: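 Hydrolysis followed in pH 7.4 phosphate saline buffer at 37 °C. Substrate and amino acid product were measured by reversed-phase HPLC (pH 4.75 sodium acetate/acetonitrile gradient with triethylamine). Reported as % conversion after 3 days and as half-life in days.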

SMILES | Activity [1] | Activity [2] | Hydrolysis [3] | Infectedmosquitoes (Culicidae [4]) | Activity [5] | Infectedmosquitoes (Culicidae [6]) | Infectedmosquitoes (Culicidae [7]) | degraded at 72 h [8]
COc1cc(NC(C)CCCN2C(=O)CNC2(C)C)c2ncccc2c1 (stereo not drawn) | 105 | 0 | 16% | 0% | 6.1 | 21% |  | 
COc1cc(NC(C)CCCN2C(=O)[C@H](C(C)C)NC2(C)C)c2ncccc2c1 (stereo partly drawn) | 105 | 0.9 |  | 5% | 5 | 25% |  | 
COc1cc(NC(C)CCCN2C(=O)CNC23CCCCC3)c2ncccc2c1 (stereo not drawn) | 105 | 0 |  | 0% | 7.4 | 25% | 65% | 
COc1cc(NC(C)CCCN2C(=O)[C@H](C(C)C)NC23CCCC3)c2ncccc2c1 (stereo partly drawn) | 51 | 0.5 | 5% | 15% | 4.2 | 35% |  | 
COc1cc(NC(C)CCCN2C(=O)[C@H](Cc3ccccc3)NC2(C)C)c2ncccc2c1 (stereo partly drawn) | 66.1 | 0 |  | 0% | 61.2 | 76% |  | 6%
COc1cc(NC(C)CCCN2C(=O)[C@H](C(C)C)NC23CCCCCC3)c2ncccc2c1 (stereo partly drawn) | 120 |  |  |  | 17.7 | 65% |  | 
COc1cc(NC(C)CCCN2C(=O)[C@H](C)NC23CCCCC3)c2ncccc2c1 (stereo partly drawn) | 83.2 | 0 | 9% | 0% | 0.8 | 20% |  | 
COc1cc(NC(C)CCCN2C(=O)[C@H](Cc3ccccc3)NC23CCCCC3)c2ncccc2c1 (stereo partly drawn) | 83.2 | 0 |  | 0% | 71 | 83% |  | 
COc1cc(NC(C)CCCN2C(=O)[C@H](Cc3ccccc3)NC23CCCC3)c2ncccc2c1 (stereo partly drawn) | 66.1 | 0 | 3% | 0% | 51.6 | 65% |  | 
COc1cc(NC(C)CCCN2C(=O)[C@H](Cc3ccccc3)NC23CCCCCC3)c2ncccc2c1 (stereo partly drawn) | 120 | 0 |  | 0% | 78.9 | 90% |  | 10%
COc1cc(NC(C)CCCN)c2ncccc2c1 (stereo not drawn) [PRIMAQUINE] | 83.2 | 0 |  | 50% | 2.6 | 10% | 0% | 
COc1cc(NC(C)CCCN2C(=O)[C@H](CC(C)C)NC2(C)C)c2ncccc2c1 (stereo partly drawn) | 120 | 1 |  | 20% | 13.7 | 30% |  | 10%
COc1cc(NC(C)CCCN2C(=O)[C@H](C(C)C)NC23CCCCC3)c2ncccc2c1 (stereo partly drawn) | 51 | 0.4 |  | 25% | 61.1 | 85% |  | 8%
